Experimental data taken from ChEMBL document CHEMBL4145609, “Cytotoxic Drimane Sesquiterpenoids Isolated from Perenniporia maackiae” (2018).
Counter-ions that a name gives are not always drawn. The source made the active and inactive calls. The rule behind the calls is not given here.

Assays:
Assay type in all cases: functional
NUGC-3 = experiment: Cytotoxicity against human NUGC3 cells assessed as inhibition of cell proliferation measured after 72 hrs by sulforhodamine B assay; conditions: for GI50: NUGC-3, 72 h
In short: (§1)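 Cells seeded at 2 × 10^3 cells/well and exposed to a range of concentrations for 72 h, with adriamycin as reference. Fixed in 10% trichloroacetic acid overnight at 4 °C, stained with 0.4% SRB for 1 h, washed with 1% acetic acid, dye solubilized in 10 mM Tris, absorbance read at 690 nm. GI50 taken from dose–response curves corrected for starting cell count; mean of triplicates.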

NCI-H23 = experiment: Cytotoxicity against human NCI-H23 cells assessed as inhibition of cell proliferation measured after 72 hrs by sulforhodamine B assay; conditions: for GI50: NCI-H23, 72 h; in short: as §1
HCT-15 = experiment: Cytotoxicity against human HCT15 cells assessed as inhibition of cell proliferation measured after 72 hrs by sulforhodamine B assay; conditions: for GI50: HCT-15, 72 h; in short: as §1
ACHN = experiment: Cytotoxicity against human ACHN cells assessed as inhibition of cell proliferation measured after 72 hrs by sulforhodamine B assay; in short: as §1
PC-3 = experiment: Cytotoxicity against human PC3 cells assessed as inhibition of cell proliferation measured after 72 hrs by sulforhodamine B assay; conditions: for GI50: PC-3, 72 h; in short: as §1
MDA-MB-231 = experiment: Cytotoxicity against human MDA-MB-231 cells assessed as inhibition of cell proliferation measured after 72 hrs by sulforhodamine B assay; conditions: for GI50: MDA-MB-231, 72 h; in short: as §1

Row | Structure (SMILES) | Activity (NUGC-3) | Activity (NCI-H23) | Activity (HCT-15) | Activity (ACHN) | Activity (PC-3) | Activity (MDA-MB-231) | GI50 (NUGC-3) [nM] | GI50 (NCI-H23) [nM] | GI50 (HCT-15) [nM] | GI50 (ACHN) [nM] | GI50 (PC-3) [µM] | GI50 (MDA-MB-231) [nM]
1 | CO[C@@H]1C=C2CO[C@@H](O)[C@]2(O)[C@@]2(C)CCCC(C)(C)[C@H]12 | inactive | inactive | inactive | inactive | inactive | inactive |  |  |  |  |  | 
2 | C[C@]1(CO)CCC[C@@]2(C)[C@H]1[C@H](O)C=C1CO[C@@H](O)[C@@]12O | inactive | inactive | inactive | inactive | inactive | inactive |  |  |  |  |  | 
3 | CO[C@H]1C=C2CO[C@@H](O)[C@]2(O)[C@@]2(C)CCCC(C)(C)[C@H]12 |  |  |  |  |  |  | 1900 | 1400 | 1600 | 1200 | 2 | 1500
4 | CC1(C)CCC[C@@]2(C)[C@H]1[C@@H](O)C=C1CO[C@@H](O)[C@@]12O |  |  |  |  |  |  | 2400 | 2100 | 1800 | 2000 | 6 | 2300
5 | CC(=O)O[C@@H]1C=C2CO[C@@H](O)[C@]2(O)[C@@]2(C)CC[C@H](O)C(C)(C)[C@H]12 | inactive | inactive | inactive | inactive | inactive | inactive |  |  |  |  |  | 
6 | CC1(C)CCC[C@@]2(C)[C@H]1C(=O)C=C1CO[C@@H](O)[C@@]12O |  |  |  |  |  |  | 2300 | 4300 | 5400 | 3600 | 4.6 | 4000
7 | COc1cccc2c1C(=O)c1c(O)c3c(c(O)c1C2=O)C[C@@](O)(C(=O)CO)C[C@@H]3O[C@H]1C[C@H](N)[C@H](O)[C@H](C)O1 [DOXORUBICIN HYDROCHLORIDE] |  |  |  |  |  |  | 70 | 80 | 50 | 70 | 0.09 | 70
